Results reported in ChEMBL document CHEMBL1821653, “Alcohol-, diol-, and carbohydrate-substituted indenoisoquinolines as topoisomerase I inhibitors: investigating the relationships involving stereochemistry, hydrogen bonding, and biological activity” (2011).

Columns and labels:
[1] = biological target: T1, DNA topoisomerase 1 (Homo sapiens) (UniProt P11387); experiment: Inhibition of recombinant human TOP1 mediated DNA cleavage after 20 mins by gel electrophoresis relative to camptothecin; set-up: concentration or dose not given beside the values
T1 sequence (whole entry): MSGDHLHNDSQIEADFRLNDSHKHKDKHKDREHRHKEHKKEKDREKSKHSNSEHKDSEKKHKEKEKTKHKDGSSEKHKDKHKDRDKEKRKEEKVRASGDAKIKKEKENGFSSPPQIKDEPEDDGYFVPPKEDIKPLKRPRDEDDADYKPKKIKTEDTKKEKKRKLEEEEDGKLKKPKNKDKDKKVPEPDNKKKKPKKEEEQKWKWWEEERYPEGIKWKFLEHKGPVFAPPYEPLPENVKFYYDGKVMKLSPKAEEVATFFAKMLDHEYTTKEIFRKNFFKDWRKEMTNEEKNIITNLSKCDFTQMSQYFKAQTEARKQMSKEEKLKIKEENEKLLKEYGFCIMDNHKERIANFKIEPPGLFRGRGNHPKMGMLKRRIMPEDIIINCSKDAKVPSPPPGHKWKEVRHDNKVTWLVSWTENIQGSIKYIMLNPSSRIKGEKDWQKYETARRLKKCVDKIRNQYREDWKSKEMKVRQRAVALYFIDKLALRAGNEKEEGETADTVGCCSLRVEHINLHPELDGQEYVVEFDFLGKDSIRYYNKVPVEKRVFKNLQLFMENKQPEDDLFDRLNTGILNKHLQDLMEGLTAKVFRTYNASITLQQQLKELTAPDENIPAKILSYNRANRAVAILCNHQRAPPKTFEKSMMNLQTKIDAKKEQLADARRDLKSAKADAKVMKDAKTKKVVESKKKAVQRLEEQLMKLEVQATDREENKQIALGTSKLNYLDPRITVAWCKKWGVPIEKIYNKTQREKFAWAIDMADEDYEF
In short: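 117-bp oligonucleotide containing Top1 cleavage sites, 3'-end labeled with [α-32P]-dGTP by Klenow fill-in. About 2 nM substrate incubated with recombinant Top1 and various compound concentrations for 20 min at 25 °C in 10 mM Tris-HCl pH 7.5, 50 mM KCl, 5 mM MgCl2, 0.1 mM EDTA, 15 μg/mL BSA. Stopped with 0.5% SDS, run on 20% denaturing PAGE, phosphorimaged.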

UACC-62 = experiment: Antiproliferative activity against human UACC62 cells by SRB assay; format: functional
In short: (§1)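 NCI 60-cell-line human tumor panel. Compounds first screened at one dose of 10^-5 M. Selected compounds then tested at five concentrations from 10^-8 to 10^-4 M. GI50 is the concentration giving 50% growth inhibition. GI50 values outside the tested range are assigned 10^-8 M or 10^-4 M.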

DU-145 = experiment: Antiproliferative activity against human DU145 cells by SRB assay; format: functional; in short: as §1
SN12C = experiment: Antiproliferative activity against human SN12C cells by SRB assay; format: functional; in short: as §1
MCF7 = experiment: Antiproliferative activity against human MCF7 cells by SRB assay; format: functional; in short: as §1
SF-539 = experiment: Antiproliferative activity against human SF539 cells by SRB assay; format: functional; in short: as §1
HCT-116 = experiment: Antiproliferative activity against human HCT116 cells by SRB assay; format: functional; in short: as §1
OVCAR-3 = experiment: Antiproliferative activity against human OVCAR3 cells by SRB assay; format: functional; in short: as §1
HOP-62 = experiment: Antiproliferative activity against human HOP62 cells by SRB assay; format: functional; in short: as §1

SMILES	inhibition [1] [%]	GI50 (UACC-62) [µM]	GI50 (DU-145) [µM]	GI50 (SN12C) [µM]	GI50 (MCF7) [µM]	GI50 (SF-539) [µM]	GI50 (HCT-116) [µM]	GI50 (OVCAR-3) [µM]	GI50 (HOP-62) [µM]
O=C1c2ccccc2-c2c1c1ccccc1c(=O)n2C[C@H](O)[C@@H](O)[C@H](O)[C@H](O)CO	50								
C[C@@H](O)Cn1c2c(c3ccccc3c1=O)C(=O)c1ccccc1-2	75	10.2	8.32	9.33	3.23	6.31	5.52	21.4	3.39
C[C@H](O)Cn1c2c(c3ccccc3c1=O)C(=O)c1ccccc1-2	75								
O=C1c2ccccc2-c2c1c1ccccc1c(=O)n2CC(O)CO (racemic)	50	7.58	2.88	2.95	3.55	5.89	4.36	18.6	7.76
COc1cc2c3c(n(C)c(=O)c2cc1OC)-c1cc2c(cc1C3=O)OCO2		4.2	37	68	1.58		35		1.3
O=C1c2ccccc2-c2c1c1ccccc1c(=O)n2C[C@H](O)[C@@H](O)[C@@H](O)[C@H](O)CO	20								
C[C@H](CO)n1c2c(c3ccccc3c1=O)C(=O)c1ccccc1-2	20								
O=C1c2ccccc2-c2c1c1ccccc1c(=O)n2C[C@H](O)[C@@H](O)[C@H](O)CO	50	2.88		2.24	1.74	7.94	3.39	24	3.23
O=C1c2ccccc2-c2c1c1ccccc1c(=O)n2C[C@H](O)CO	75	5.37	5.75	6.92	4.9	7.41		14.5	5.01
CC(O)Cn1c2c(c3ccccc3c1=O)C(=O)c1ccccc1-2 (racemic)	20	6.16	4.36	3.98	3.8	6.76	5.75	16.2	3.46
O=C1c2ccccc2-c2c1c1ccc([N+](=O)[O-])cc1c(=O)n2C[C@H](O)CO	> 95	0.098	0.04	0.241	0.016	0.157	0.025	0.309	0.089
O=C1c2ccccc2-c2c1c1ccccc1c(=O)n2C[C@@H](O)[C@H](O)[C@H](O)CO	50	7.41	16.6	20	4.57	7.59		> 100	8.71
COc1cc2c3c(n(CCCNCCO)c(=O)c2cc1OC)-c1cc2c(cc1C3=O)OCO2 [LMP-744]	> 95				< 0.01	0.04		0.5	
COc1cc2c3c(n(CCCn4ccnc4)c(=O)c2cc1OC)-c1cc2c(cc1C3=O)OCO2 [INDIMITECAN]	> 95				0.01				
COc1cc2c3c(n(C[C@H](O)CO)c(=O)c2cc1OC)-c1ccccc1C3=O	75	0.144	0.419	0.501	0.097	0.214	0.23	0.287	0.336
COc1cc2c3c(n(CCCN4CCOCC4)c(=O)c2cc1OC)-c1cc2c(cc1C3=O)OCO2 [INDOTECAN]	> 95				0.37				
O=C1c2ccccc2-c2c1c1ccccc1c(=O)n2C[C@H](O)[C@H](O)[C@H](O)CO	0	3.23	1.32	2.4	1.38	2.14	3.39	13.5	2.95
O=C(CO)Cn1c2c(c3ccccc3c1=O)C(=O)c1ccccc1-2	20	58.9	17.8	81.3	32.3	20	30.9	5.23	40.7
O=C1c2ccccc2-c2c1c1ccccc1c(=O)n2C[C@H](O)[C@H](O)[C@H](O)[C@H](O)CO		2.95	3.31	3.39	1.78	5.75	4.17	13.8	3.23
C[C@@H](CO)n1c2c(c3ccccc3c1=O)C(=O)c1ccccc1-2	50								
O=C1c2ccccc2-c2c1c1ccc([N+](=O)[O-])cc1c(=O)n2C[C@H](O)[C@@H](O)[C@H](O)[C@H](O)CO	> 95	2.98	4.76	17.7	0.88	2.61	5.08	4.26	7.35
NCC(O)Cn1c2c(c3ccccc3c1=O)C(=O)c1ccccc1-2 (racemic)	50	0.318	0.13	0.206	0.198	0.344	0.263	1.32	0.276
O=C1c2ccccc2-c2c1c1ccccc1c(=O)n2C[C@@H](O)[C@@H](O)[C@H](O)[C@H](O)CO	20								
O=C1c2ccccc2-c2c1c1ccccc1c(=O)n2C[C@@H](O)[C@@H](O)[C@H](O)CO	75	6.31	3.98	5.01	1.9	11.2	3.39	13.2	6.46
O=C1c2ccccc2-c2c1c1ccccc1c(=O)n2C[C@@H](O)CO	50	4.36	2.34	3.77	3.04	5.72	4.47	16.1	3.79
CC[C@@]1(O)C(=O)OCc2c1cc1n(c2=O)Cc2cc3ccccc3nc2-1 [CAMPTOTHECIN]					0.01				
CC(CO)n1c2c(c3ccccc3c1=O)C(=O)c1ccccc1-2 (racemic)	20	11.7	23.7	37.1	34.4	14.4	15.9	25.7	17.6
